{
  "source": "ChEMBL document CHEMBL4732155",
  "about": "(Eur J Med Chem, 2021)",
  "key": {"[1]": {"assay": "Effect on LAMP1 expression in human HCT-116 cells at 30 uM measured after 6 hrs by LC-MS/MS analysis relative to control", "type": "functional", "how_it_was_run": "(§1)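 HCT116 cells treated 6 h with DMSO, 15 μM or 30 μM compound, then pelleted. Peptides (1 μg) separated on a 25 cm C18 nano-column with a 136 min gradient and analysed by label-free LC-MS/MS on an Orbitrap Eclipse. Searched against the UniProt human database and quantified from normalized abundance. Two independent biological replicates per group; log2 fold change versus DMSO, p < 0.05.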"}, "[2]": {"assay": "Effect on SQSTM1 expression in human HCT-116 cells at 30 uM measured after 6 hrs by LC-MS/MS analysis relative to control", "type": "functional", "how_it_was_run": "as §1"}, "[3]": {"assay": "Effect on BRIX1 expression in human HCT-116 cells at 30 uM measured after 6 hrs by LC-MS/MS analysis relative to control", "type": "functional", "how_it_was_run": "as §1"}, "[4]": {"assay": "Inhibition of yeast Cdc48 assessed as reduction in ATPase activity measured after 60 mins by biomol green reagent based assay", "set-up": "species or system Saccharomyces cerevisiae", "how_it_was_run": "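Incubation ran 60 min at room temperature and was stopped with Biomol Green. Phosphate was read as absorbance at 635 nm. IC50 came from an eight-dose titration, six replicates.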"}, "[5]": {"target": "Transitional endoplasmic reticulum ATPase (Homo sapiens, UniProt P55072, C522A)", "sequence (P55072 2-806 C522A limits assumed)": "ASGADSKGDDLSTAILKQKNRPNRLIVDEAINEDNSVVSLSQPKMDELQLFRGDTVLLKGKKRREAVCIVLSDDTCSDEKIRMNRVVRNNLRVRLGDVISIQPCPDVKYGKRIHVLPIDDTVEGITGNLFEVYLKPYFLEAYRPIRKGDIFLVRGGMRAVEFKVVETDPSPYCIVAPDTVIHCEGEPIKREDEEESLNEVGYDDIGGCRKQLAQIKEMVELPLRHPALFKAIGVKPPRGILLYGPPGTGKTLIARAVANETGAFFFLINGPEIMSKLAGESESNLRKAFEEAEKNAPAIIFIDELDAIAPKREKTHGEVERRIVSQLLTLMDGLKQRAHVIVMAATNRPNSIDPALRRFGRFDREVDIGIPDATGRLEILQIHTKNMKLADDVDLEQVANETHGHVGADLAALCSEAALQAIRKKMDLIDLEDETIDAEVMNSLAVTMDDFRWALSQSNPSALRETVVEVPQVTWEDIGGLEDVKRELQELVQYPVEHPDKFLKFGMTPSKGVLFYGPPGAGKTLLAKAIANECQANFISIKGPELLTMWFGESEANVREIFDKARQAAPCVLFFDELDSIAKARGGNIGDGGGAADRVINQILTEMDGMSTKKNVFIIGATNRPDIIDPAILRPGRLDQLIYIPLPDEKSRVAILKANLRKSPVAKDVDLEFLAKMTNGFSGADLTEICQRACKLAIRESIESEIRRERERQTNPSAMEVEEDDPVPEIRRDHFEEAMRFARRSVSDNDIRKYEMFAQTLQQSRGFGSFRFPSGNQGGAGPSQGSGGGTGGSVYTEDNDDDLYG", "assay": "Inhibition of His6-tagged p97 C522A mutant (unknown origin) expressed in Escherichia coli BL21 (DE3) assessed as reduction in ATPase activity measured after 60 mins by biomol green reagent based assay", "how_it_was_run": "(§2)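 His6-p97 expressed in E. coli BL21(DE3), purified by Ni-NTA and gel filtration (500–600 kDa fractions, ≥95% pure). Phosphate read by Biomol Green at 635 nm. Eight-dose titrations; IC50 from six replicates. Thiol tests added DTT or cysteine during preincubation.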"}, "[6]": {"assay": "Effect on ZFAND1 expression in human HCT-116 cells at 15 uM measured after 6 hrs by LC-MS/MS analysis relative to control", "type": "functional", "how_it_was_run": "as §1"}, "[7]": {"system": "HCT-116", "assay": "Antiproliferative activity against human HCT-116 cells after 48 hrs by celltiter-glo luminescence assay", "type": "functional, cell-based", "conditions": "HCT-116, 48 h"}, "[8]": {"system": "HCT-116", "assay": "Antiproliferative activity against NMS-873-resistant human HCT-116 cells after 48 hrs by celltiter-glo luminescence assay", "type": "functional, cell-based", "how_it_was_run": "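CellTiter-Glo viability in HCT116 lines carrying resistance mutations in p97 (CB-5083-resistant: D649A/T688A; NMS-873-resistant: A530T). Cells seeded at 750 or 3000/well within the linear range of a per-line standard curve, in DMEM with 5% FBS. Treated 24 h after seeding with eight three-fold dilutions for 48 h. IC50 from percent growth versus DMSO control; mean ± SEM of four replicate experiments.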"}, "[9]": {"assay": "Effect on EPPK1 expression in human HCT-116 cells at 15 uM measured after 6 hrs by LC-MS/MS analysis relative to control", "type": "functional", "how_it_was_run": "as §1"}, "[10]": {"target": "T1, Transitional endoplasmic reticulum ATPase (Homo sapiens, UniProt P55072)", "assay": "Inhibition of His6-tagged p97 (unknown origin) expressed in Escherichia coli BL21 (DE3) assessed as reduction in ATPase activity measured after 60 mins in presence of cysteine by biomol green reagent based assay", "how_it_was_run": "as §2"}, "[11]": {"target": "T1, Transitional endoplasmic reticulum ATPase", "assay": "Inhibition of p97 in human HeLa cells assessed as reduction in proteasomal turnover of p97-dependent reporter substrate UbG76V-GFP incubated for 120 mins by GFP fluorescence imaging"}, "[12]": {"target": "T1, Transitional endoplasmic reticulum ATPase", "assay": "Inhibition of His6-tagged p97 (unknown origin) expressed in Escherichia coli BL21 (DE3) assessed as reduction in ATPase activity measured after 60 mins by biomol green reagent based assay", "how_it_was_run": "as §2"}, "[13]": {"assay": "Effect on CDK2AP1 expression in human HCT-116 cells at 15 uM measured after 6 hrs by LC-MS/MS analysis relative to control", "type": "functional", "how_it_was_run": "as §1"}, "[14]": {"target": "T1, Transitional endoplasmic reticulum ATPase", "assay": "Irreversible inhibition of p97 in human HeLa cells assessed as reduction in p97-dependent reporter substrate UbG76V-GFP degradation preincubated followed by washout and measured after 17 hrs by luciferase reporter gene assay", "type": "cell-based", "conditions": "in the assay text read “GFP fluorescence assay” for “luciferase reporter gene assay”", "how_it_was_run": "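HeLa cells expressing UbG76V-GFP/ODD-Luc, 5000 cells/well in DMEM with 2.5% FBS. Pretreated with 4 μM MG132 for 60 min at 37 °C, PBS-washed, then given cycloheximide plus compound for 120 min. After washout, GFP decay followed in cycloheximide for an additional 17 h. GFP read by high-content imaging; luciferase read with D-luciferin; quadruplicates.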"}, "[15]": {"assay": "Effect on AP2M1 expression in human HCT-116 cells at 30 uM measured after 6 hrs by LC-MS/MS analysis relative to control", "type": "functional", "how_it_was_run": "as §1"}, "[16]": {"assay": "Effect on GOLGA3 expression in human HCT-116 cells at 30 uM measured after 6 hrs by LC-MS/MS analysis relative to control", "type": "functional", "how_it_was_run": "as §1"}, "[17]": {"target": "T1, Transitional endoplasmic reticulum ATPase", "assay": "Inhibition of p97 (unknown origin) expressed in HEK293 cells co-expressing TCRalpha-GFP assessed as reduction in ERAD-dependent reporter substrate TCRalpha-GFP degradation at 10 uM incubated for 60 to 120 mins by immunoblotting analysis", "type": "cell-based", "conditions": "time lower 60.0 min, time upper […]", "how_it_was_run": "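HEK293 cells stably expressing TCRα-GFP pretreated with 4 μM MG132 for 1 h and washed. Then incubated with 50 μM cycloheximide plus 10 μM compound for 60 or 120 min before harvest. Immunoblotted with anti-GFP, with anti-p97 as loading control.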"}, "[18]": {"assay": "Effect on STIM1 expression in human HCT-116 cells at 30 uM measured after 6 hrs by LC-MS/MS analysis relative to control", "type": "functional", "how_it_was_run": "as §1"}, "[19]": {"assay": "Effect on AUP1 expression in human HCT-116 cells at 30 uM measured after 6 hrs by LC-MS/MS analysis relative to control", "type": "functional", "how_it_was_run": "as §1"}, "[20]": {"system": "RPMI-8226", "assay": "Antiproliferative activity against human RPMI-8226 cells after 48 hrs by celltiter-glo luminescence assay", "type": "functional, cell-based", "conditions": "RPMI-8226, 48 h"}, "[21]": {"assay": "Effect on BRIX1 expression in human HCT-116 cells at 15 uM measured after 6 hrs by LC-MS/MS analysis relative to control", "type": "functional", "how_it_was_run": "as §1"}, "[22]": {"system": "HeLa", "assay": "Antiproliferative activity against human HeLa cells after 48 hrs by celltiter-glo luminescence assay", "type": "functional, cell-based"}, "[23]": {"assay": "Effect on PRKRIR expression in human HCT-116 cells at 15 uM measured after 6 hrs by LC-MS/MS analysis relative to control", "type": "functional", "how_it_was_run": "as §1"}, "[24]": {"assay": "Inhibition of yeast Cdc48 T532C mutant assessed as reduction in ATPase activity measured after 60 mins by biomol green reagent based assay", "set-up": "species or system Saccharomyces cerevisiae", "how_it_was_run": "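Yeast Cdc48 ATPase activity with 200 μM ATP in Tris pH 7.4 buffer containing MgCl2, EDTA, TCEP and Triton X-100, 60 min at room temperature. Biomol Green read at 635 nm. Eight-dose titration; IC50 from six replicates.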"}, "[25]": {"assay": "Effect on KNTC1 expression in human HCT-116 cells at 30 uM measured after 6 hrs by LC-MS/MS analysis relative to control", "type": "functional", "how_it_was_run": "as §1"}},
  "note": "The source made the active and inactive calls. The calls are words filed in the database; no cut-off is given here.",
  "data": [
    {"smiles": "C=CC(=O)Nc1ncnc2c1c(-c1ccccc1)nn2C(C)(C)C", "values": [
      {"measurement": "log2FC", "setting": "[1]", "value": -0.66},
      {"measurement": "log2FC", "setting": "[2]", "value": 0.97},
      {"measurement": "log2FC", "setting": "[3]", "value": 0.7},
      {"measurement": "IC50", "setting": "[4]", "value": 376, "unit": "µM"},
      {"measurement": "IC50", "setting": "[5]", "value": 110, "unit": "µM"},
      {"measurement": "log2FC", "setting": "[6]", "value": 0.49},
      {"measurement": "IC50", "setting": "[7]", "value": 2.7, "unit": "µM"},
      {"measurement": "Activity", "setting": "[8]", "value": "Active"},
      {"measurement": "log2FC", "setting": "[9]", "value": 0.38},
      {"measurement": "inhibition", "setting": "[10]", "value": "Active"},
      {"measurement": "IC50", "setting": "[11]", "value": 1.6, "unit": "µM"},
      {"measurement": "IC50", "setting": "[12]", "value": 0.6, "unit": "µM"},
      {"measurement": "log2FC", "setting": "[13]", "value": -0.48},
      {"measurement": "inhibition", "setting": "[14]", "value": "Active"},
      {"measurement": "log2FC", "setting": "[15]", "value": -0.38},
      {"measurement": "log2FC", "setting": "[16]", "value": -0.7},
      {"measurement": "inhibition", "setting": "[17]", "value": "Active"},
      {"measurement": "log2FC", "setting": "[18]", "value": 1.65},
      {"measurement": "log2FC", "setting": "[19]", "value": -0.43},
      {"measurement": "IC50", "setting": "[20]", "value": 3.4, "unit": "µM"},
      {"measurement": "log2FC", "setting": "[21]", "value": 0.52},
      {"measurement": "IC50", "setting": "[22]", "value": 6.1, "unit": "µM"},
      {"measurement": "log2FC", "setting": "[23]", "value": 0.69},
      {"measurement": "IC50", "setting": "[24]", "value": 14, "unit": "µM"},
      {"measurement": "log2FC", "setting": "[25]", "value": -0.87}
    ]}
  ]
}
